We go through five compounds from PMC8448143 (Antimicrobial Agents and Chemotherapy, 2021).

“Also recorded” adds a separate entry of the source. Where two headings read alike, the source gives them in different places.

Data set [1] relates to SARS-CoV-2 (2019-nCoV/USA-WA1/2020). As to the kind of experiment: SARS-CoV-2 antiviral assay. Type of data set: cell-based. As to conditions: Vero E6 cells; CC50/EC50.
The test system is the same in data set [2]. As to the kind of experiment: SARS-CoV-2 antiviral assay. Type of data set: cell-based. The settings on record: for EC90: Severe acute respiratory syndrome coronavirus 2, in Homo sapiens, 48 h; for Selectivity index: CC50/EC50.
Data set [3] has the same test system. Briefly: SARS-CoV-2 antiviral assay. Type of data set: cell-based. As to conditions: for Selectivity index: Huh7.5 cells, CC50/EC50.
Data set [4] in a line: in vitro. The settings on record: African green monkey.
Data set [5] is described as follows: in vitro. The settings on record: human.
Data set [6] concerns SARS-CoV-2 (2019-nCoV/USA-WA1/2020). Briefly: SARS-CoV-2 antiviral assay. Type of data set: cell-based. As to conditions: for Selectivity index: Calu-3 cells, CC50/EC50.
The test system is the same in data set [7]. As to the kind of experiment: SARS-CoV-2 antiviral assay. Type of data set: cell-based. As to conditions: for Selectivity index: Caco-2 cells, CC50/EC50; for EC50 / EC90: Severe acute respiratory syndrome coronavirus 2, Caco-2, 48 h.
Data set [8] is described as follows: in vitro. As to conditions: human. The source holds these as a separate data set.
Data set [9] is described as follows: in vitro. The settings on record: human. The source holds these as a separate data set.
The nature of data set [10]: in vitro. As to conditions: human. This is another data set of the same source.
In another data set the test system is human coronavirus 229E. As to the kind of experiment: microbe, parasite or virus in culture. The settings on record: MRC5, 72 h. Type of data set: cell-based.
The conditions of data set [11]: ex vivo; cited from earlier work.
The conditions of data set [12]: in vivo, rhesus monkeys; cited from earlier work.
Data set [13] concerns SARS-CoV-2. The settings on record: Calu-3 2B4 cells; cited from earlier work.
In data set [14] the test system is SARS-CoV-2. As to conditions: human alveolar epithelial (HAE) cells; cited from earlier work.
For data set [15] the following is noted: cited from earlier work.
Data set [16] can be described thus: Seven-day oral pharmacokinetics and tolerability in Syrian hamsters. Type of data set: in vivo. The gist of the method:
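Syrian hamsters in groups of 3 received vehicle or test compound by oral gavage every 12 h for 7 days, at 16.9 or 13.2 mg/kg body weight. Plasma levels of the prodrug and its nucleoside metabolite were followed after dosing. Animals were monitored for adverse clinical signs.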

The nature of data set [17]: in vitro. As to conditions: both, human, plasma.
The nature of data set [18]: in vitro.
Where [19] appears, read: Severe acute respiratory syndrome coronavirus 2, Huh7.5, 48 h.
Setting [20] is: Severe acute respiratory syndrome coronavirus 2, Calu-3, 48 h.

For the compound `CCCCCCCCCCCCCCCCOCCCOP(=O)(O)OC[C@H]1O[C@@](C#N)(c2ccc3c(N)ncnn23)[C@H](O)[C@@H]1O` [HDP-P-RVn, {(2R,3S,4R,5R)-5-(4-aminopyrrolo[2,1-f][1,2, 4]triazin-7-yl)-5-cyano-3,4-dihydroxytetrahydrofuran-2-yl}methyl [3-(hexadecyloxy)propyl] hydrogen phosphate], the Selectivity index in data set [1] is recorded as greater than 158; in data set [3], greater than 526. The EC90 (in general, the concentration needed for an effect of 90%) is 940 nM in [2] and 400 nM in data set [3] (setting [19]). The figures for the EC50 in data set [3] and in data set [3] (setting [19]) were 190 nM and less than 200 nM, respectively. Also, the CC50 in the data set “in vitro [4]” and in “in vitro [5]” was greater than 100000 nM throughout.

On to `N#C[C@@]1(c2ccc3c(N)ncnn23)O[C@H](CO)[C@@H](O)[C@H]1O` [RVn, remdesivir nucleoside, reference compound], for which the Selectivity index in [2] (PSC-human lung cells) was greater than 135; in data set [6], greater than 666; in data set [3], greater than 312; in [7], greater than 104. Further, the EC90 came out at 2620 nM in data set [2], 180 nM in [6] (setting [20]), 730 nM in [3] (setting [19]) and 1750 nM in data set [7]. In addition, the EC50 – broadly, the midpoint of the concentration-response curve – in data set [6] (setting [20]) stood at 150 nM; in [3] (setting [19]), 320 nM; in [7], 960 nM. Further, the CC50 in the data set “in vitro [4]”, in the data set “in vitro [8]”, in the data set “in vitro [9]”, in “in vitro [5]” and in “in vitro [10]” was greater than 100000 nM throughout.

Turning to `CCC(CC)COC(=O)[C@H](C)N[P@](=O)(OC[C@H]1O[C@@](C#N)(c2ccc3c(N)ncnn23)[C@H](O)[C@@H]1O)Oc1ccccc1` [RDV, remdesivir, reference compound], the EC90 in [2] was 230 nM; in [6] (setting [20]), 310 nM; in data set [3] (setting [19]) it was 120 nM; in [7] it was 280 nM; in the data set with human coronavirus 229E, 260 nM. The EC50 in data set [6] (setting [20]) was 230 nM; in data set [3] (setting [19]) it was 60 nM; in [7] it was 170 nM; in the data set on human coronavirus 229E it was 40 nM; with SARS-CoV-2 [13], 280 nM; in the data set on SARS-CoV-2 [14], 10 nM. Moreover, in [11], the “half-life (t1/2) in human plasma” value was 1.15 h. In addition, the “persistence in plasma after intravenous infusion” value in data set [12] is “less than 2 h”; in data set [15] (in vivo, COVID-19 patients), “less than 2 h”. For the same compound, the CC50 in the data set “in vitro [4]” was 101000 nM. Besides, the “drop of plasma level after the intravenous infusion stopped” value in data set [15] (two patients with COVID-19, 1 h after the infusion stopped) is greater than 90%.

For the compound `CCCCCCCCCCCCCCCCCCOC[C@H](COP(=O)(O)OC[C@H]1O[C@@](C#N)(c2ccc3c(N)ncnn23)[C@H](O)[C@@H]1O)OCc1ccccc1` [ODBG-P-RVn, {(2R,3S,4R,5R)-5-(4-aminopyrrolo[2,1-f][1,2, 4]triazin-7-yl)-5-cyano-3,4-dihydroxytetrahydrofuran-2-yl]methyl [(R)-2-(benzyloxy)-3-(octadecyloxy)propyl] hydrogen phosphate], the Selectivity index in [1] is given as 699; in [2] (PSC-human lung cells), 410; in data set [6] it was 327; in [3] it was 449; in data set [7], 295. Also, the EC90 in data set [2] was found to be 260 nM; in data set [6] (setting [20]) it was 330 nM; in data set [3] (setting [19]), 150 nM; in [7], 330 nM; in the data set on human coronavirus 229E, 540 nM. Further, the concentration giving a half-maximal response (EC50) in [6] (setting [20]) is less than 350 nM; in [3] (setting [19]) it was less than 200 nM; in data set [7] it was 300 nM; with human coronavirus 229E it was 150 nM. Moreover, the tolerability entry in [16] (Syrian hamsters, oral gavage every 12 h for 7 days, 16.9 and 13.2 mg/kg) was “well tolerated; also recorded: well tolerated, and no adverse clinical signs were noted”. Also, the “plasma level of ODBG-P-RVn relative to its EC90” value in data set [16] (Syrian hamsters, oral, at 12 h, days 1 and 7, EC90 in all cell lines studied) is listed as “above the 90% effective concentration (EC90); also recorded: higher than the EC90”. In addition, in data set [16] (Syrian, hamster, plasma, po), the Tmax (as a rule, the time from dosing to the highest level) came out at 1 h. Moreover, the CC50 is 97900 nM in “in vitro [4]” and 61500 to 98200 nM in the data set “in vitro [18]”. Further, the half-life (in general, how long it takes for the measured level to halve) in “in vitro [17]” was greater than 24 h.

In the case of `CCCCCCCCCCCCCCCCCCOCCOP(=O)(O)OC[C@H]1O[C@@](C#N)(c2ccc3c(N)ncnn23)[C@H](O)[C@@H]1O` [ODE-P-RVn, {(2R,3S,4R,5R)-5-(4-aminopyrrolo[2,1-f][1,2, 4]triazin-7-yl)-5-cyano-3,4-dihydroxytetrahydrofuran-2-yl}methyl [2-(octadecyloxy)ethyl] hydrogen phosphate], the Selectivity index was greater than 333 in [1]; greater than 454 in data set [2] (PSC-human lung cells); 290 in [6]; greater than 526 in data set [3]; greater than 129 in data set [7]. For the same compound, the EC50 in [2] (PSC-human lung cells, […]) was 220 nM; in data set [6], 340 nM; in data set [6] (setting [20]), less than 350 nM; in data set [3] it was 190 nM; in data set [3] (setting [19]), less than 200 nM; in data set [7], 770 nM. Further, the EC90 in data set [2] was determined as 700 nM; in [6] (setting [20]) it was 640 nM; in data set [3] (setting [19]), 370 nM; in [7], 1250 nM. In addition, the CC50 in the data set “in vitro [4]” is greater than 100000 nM; in the data set “in vitro [8]” it was greater than 100000 nM; in the data set “in vitro [9]” it was 98700 nM; in the data set “in vitro [5]” it was greater than 100000 nM; in “in vitro [10]” it was greater than 100000 nM.
